Measured values from ChEMBL document CHEMBL1148968 (J Nat Prod, 2004).
The source made the active and inactive calls. The rule behind the calls is not given here.

How the values were obtained:
[1] = molecular target: T1, Hypoxia inducible factors; HIF-1-alpha, HIF-2-alpha (Homo sapiens, UniProt Q16665+Q99814); experiment: Inhibition of hypoxia-induced HIF1 activation in human T47D cells carrying […] reporter gene measured by luciferase activity; format: cell-based
Outline: (§1)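 T47D cells were transiently transfected with the pTK-HRE3-luc reporter (erythropoietin HRE). They were pretreated with compound for 30 min, then held 16 h at 1% O2/5% CO2/94% N2. Luciferase activity was reported as % inhibition versus the induced control. One representative experiment, run in quadruplicate, mean ± SE.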

MCF7 = experiment: Inhibition of human MCF7 cell proliferation/viability up to 100 uM after 48 hrs by MTT assay; format: functional
Outline: (§2)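 Cells grown in DMEM/F12 with 10% FBS and antibiotics, seeded at 3×10^4/well, incubated 24 h at 37 °C. Compound diluted in serum-free medium, tested at 10^-9 to 10^-4 M for 48 h under normoxia. MTT added to 0.25 mg/mL final for 4 h at 37 °C, then lysed in 0.04 N HCl/isopropanol, A570 read.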

T47D [2] = experiment: Reduction of human T47D cell colony formation under hypoxic condition at 1 uM by clonogenic survival assay; format: functional
Outline: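 T47D cells seeded at 400 cells per 100 mm dish and allowed to adhere 4 h. Half the medium was replaced with serum-free medium containing compound. After a 30 min pretreatment, cells were held 24 h at 1% O2 (normoxic comparison run in parallel). Medium was then refreshed and cells grown 2–3 weeks under normoxia. Colonies were methanol-fixed and stained with crystal violet, and those over 50 cells counted.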

MDA-MB-231 = experiment: Inhibition of human MDA-MB-231 cell proliferation/viability up to 100 uM after 48 hrs by MTT assay; format: functional; outline: as §2
[3] = molecular target: T1, Hypoxia inducible factors; HIF-1-alpha, HIF-2-alpha; experiment: Inhibition of hypoxia-induced HIF1 activation in human T47D cells carrying […] reporter gene measured by luciferase activity at 1.78 uM; format: cell-based; outline: as §1
Mus musculus = species on record: Mus musculus; experiment: Inhibition of C57B1/6 mouse liver mitochondrial activity in presence of succinate; format: functional
T47D [4] = experiment: Inhibition of hypoxia-induced secreted VEGF protein level in human T47D cells at 1 uM by ELISA; format: functional
Outline: (§3)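 T47D cells seeded at 3.56×10^5/well in DMEM/F12 with 10% FBS and grown 24 h. Half the medium was replaced with serum-free medium containing compound. After a 30 min pretreatment, cells were held 16 h at 1% O2. VEGF in conditioned medium was measured by human VEGF ELISA and normalized to viable cell count (hemocytometer). Triplicate, mean ± SE, ANOVA/Fisher's PLSD.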

T47D [5] = experiment: Inhibition of human T47D cell proliferation/viability up to 100 uM after 48 hrs by MTT assay; format: functional; outline: as §2
[6] = Inhibition of electron transport pathway in C57B1/6 mouse liver mitochondria; format: functional
[7] = Inhibition of african green monkey Vero cell proliferation/viability up to 100 uM after 48 hrs by MTT assay; format: cell-based; settings: chlorocebus sabaeus, Vero cells; outline: as §2
SK-BR-3 = experiment: Inhibition of human SK-BR-3 cell proliferation/viability at 100 uM after 48 hrs by MTT assay; format: functional; settings: SK-BR-3, 48 h; outline: as §2
T47D [8] = experiment: Blockade of HIF1alpha protein expression in hypoxia-induced human T47D cells at 1 uM under 30 mins in normoxic condition followed by 4 hrs in hypoxic condition; format: functional, cell-based
Outline: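 T47D nuclear HIF-1α (and HIF-1β) measured by Western blot of nuclear extracts. Exponentially grown cells were pretreated 30 min under normoxia (95% air), then held 4 h at 1% O2.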

T47D [9] = experiment: Inhibition of hypoxia-induced secreted VEGF protein level in human T47D cells at 3 uM by ELISA; format: functional; outline: as §3

EC50 [1]: 0.4 µM
IC50 [1]: 0.4 µM
inhibition [3]: 88%
IC50 [6]: 800 nM
Compound: CC1=C[C@@H](O)C(C(C)CC[C@@H]2[C@@H](C)[C@]3(C)CC[C@@]2(C)O3)CC1 (some centres undefined) [LAURENDITERPENOL]
inhibition (INH) (MCF7): <50%
inhibition at 1 µM (T47D [2]): 50%
inhibition (INH) (MDA-MB-231): <50%
Activity (Mus musculus): inactive
inhibition at 1 µM (T47D [4]): 55%
inhibition (INH) (T47D [5]): <50%
inhibition at 48 h [7]: < 50%
inhibition at 100 µM (SK-BR-3): 63%
Activity (T47D [8]): Active
inhibition at 3 µM (T47D [9]): 80%
